Tests used:
[1] = Drug metabolism in human liver microsomes at 5 uM after 30 mins in presence of NADPH; type: ADME; conditions: read-out: Drug metabolism
Summary of the method: (§1)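 Rat or human hepatic microsomes (1 mg/mL protein) incubated with 5 µM compound plus NADPH for 30 min at 37 °C; result given as percent metabolized.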

[2] = molecular target: Calcium release-activated calcium channel protein 1 (Homo sapiens, UniProt Q96D31); experiment: Inhibition of human Orai1/STIM1 expressed in HEK293 cells assessed as inhibition of channel-mediated calcium current by electrophysiology assay in presence of 10 mM EGTA; type: cell-based
Summary of the method: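 Automated whole-cell patch clamp on HEK293 cells stably expressing human STIM1/Orai1. I_CRAC activated by passive store depletion with 10 mM EGTA in the internal solution. Holding potential 0 mV; 100 ms voltage ramps applied every 3 s. IC50 from normalized inhibition, at least 3 cells per concentration; values are mean ± SD of two or more determinations.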

[3] = Passive permeability of the compound at 20 uM by PAMPA; type: ADME; conditions: read-out: permeability
[4] = Plasma protein binding in Wistar rat; type: ADME, cell-free; conditions: read-out: PPB
[5] = Inhibition of Orai-mediated calcium entry in human Jurkat E6-1 cells after 1 hr by FLIPR assay; type: cell-based
[6] = system: LAD2; experiment: Inhibition of degranulation in human LAD2 cells assessed as inhibition of IgE-induced beta-hexosaminidase release preincubated for 30 mins by p-nitrophenyl-N-acetyl-D-glucosamide-based spectrophotometric assay; type: functional, cell-based
Summary of the method: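 Human LAD2 mast cells sensitized overnight with 100 ng/mL biotin-IgE in SCF-containing medium. Supernatant β-hexosaminidase measured with p-nitrophenyl-N-acetyl-glucosamide (pH 4.5, 90 min, 37 °C), stopped with glycine pH 10, absorbance read at 405 nm.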

[7] = system: Blood; experiment: Inhibition of IL2 secretion in rat whole blood after 24 hrs by Rat IL-2 DuoSet assay; type: functional, tissue-based
Summary of the method: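 Rat whole blood diluted 1:4 in RPMI and stimulated with concanavalin A (62.5 µg/mL) in the presence of increasing compound concentrations for 24 h. Supernatant IL-2 quantified by rat IL-2 ELISA against a standard curve; IC50 derived.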

[8] = system: CHO; experiment: Cytotoxicity against CHO cells; type: cell-based; conditions: Cricetulus griseus
[9] = Inhibition of Orai channel in phytohemagglutinin-stimulated human Jurkat E6-1 cells assessed as NFAT-induced transcription measured as IL-2 level after 20 hrs by ELISA; type: cell-based
[10] = Solubility of the compound in water; type: physicochemical
[11] = Drug metabolism in rat liver microsomes at 5 uM after 30 mins in presence of NADPH; type: ADME; conditions: read-out: Drug metabolism; summary of the method: as §1

Chain of Calcium release-activated calcium channel protein 1 (Q96D31 whole entry): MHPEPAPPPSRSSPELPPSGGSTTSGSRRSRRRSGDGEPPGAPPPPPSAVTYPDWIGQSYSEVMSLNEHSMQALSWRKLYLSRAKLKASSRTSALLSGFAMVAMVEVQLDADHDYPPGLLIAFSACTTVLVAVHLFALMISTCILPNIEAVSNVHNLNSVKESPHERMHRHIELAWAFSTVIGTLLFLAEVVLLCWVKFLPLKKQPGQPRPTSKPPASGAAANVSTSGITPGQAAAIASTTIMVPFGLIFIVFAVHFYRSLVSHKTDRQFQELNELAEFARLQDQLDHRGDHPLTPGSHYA

Row | IC50 [5] | IC50 [9] | Compound | also measured
1 | 155 nM | 180 nM | CNS(=O)(=O)c1ccc(-c2cnc3[nH]c(-c4c(F)cccc4Cl)cc3c2)c(C)c1 | –
2 | 10000 nM | – | CNCc1ccc(-c2cnc3[nH]c(-c4c(F)cccc4Cl)cc3c2)c(C)c1 | –
3 | > 10000 nM | – | Cc1cc(=O)[nH]cc1-c1cnc2[nH]c(-c3c(F)cccc3Cl)cc2c1 | –
4 | 550 nM | 119 nM | Cc1cc(S(=O)(=O)N(C)C)ccc1-c1cnc2[nH]c(-c3c(F)cccc3Cl)cc2c1 | –
5 | 64 nM | 150 nM | Cc1cc(OC(F)F)ncc1-c1cnc2[nH]c(-c3c(F)cccc3Cl)cc2c1 | –
6 | 10000 nM | – | COc1ncc(-c2cnc3[nH]c(-c4c(F)cccc4Cl)cc3c2)c(C)n1 | –
7 | 140 nM | 73 nM | Cn1nc(C(F)(F)F)cc1-c1cnc2[nH]c(-c3c(F)cccc3F)cc2c1 | –

Continued, compound first:

Row | Compound | IC50 [5] | IC50 [9] | also measured
8 | Cn1nc(C(F)(F)F)cc1-c1cnc2[nH]c(-c3c(F)cccc3Cl)cc2c1 | 66 nM | 23 nM | metabolised at 0.5 h, 5 µM [1]: < 5%; IC50 [2]: < 100 nM; Papp at 20 µM [3]: < 0.05 ×10⁻⁶ cm/s; fraction unbound [4]: < 0.001; IC50 [6]: 372 nM; IC50 [7]: 500 nM; IC50 [8]: > 100000 nM; solubility [10]: < 5 µg/mL; metabolised at 0.5 h, 5 µM [11]: < 5%
9 | Cn1nc(C(F)(F)F)cc1-c1cnc2[nH]c(C3CCCC3)cc2c1 | 260 nM | 270 nM | –
10 | Cn1nc(C(F)(F)F)cc1-c1cnc2[nH]c(C3CCOCC3)cc2c1 | > 10000 nM | – | –
11 | Cc1nc2cc(-c3cnc4[nH]c(-c5c(F)cccc5Cl)cc4c3)c(Cl)cc2o1 | 88 nM | 117 nM | solubility [10]: < 1 µg/mL
12 | Cc1cc(=O)n(C)cc1-c1cnc2[nH]c(-c3c(F)cccc3Cl)cc2c1 | > 10000 nM | – | –

From ChEMBL document CHEMBL3399948, “Discovery of 7-azaindole derivatives as potent Orai inhibitors showing efficacy in a preclinical model of asthma” (Bioorg Med Chem Lett, 2015)
